Screening results (PubChem)
Hits are enriched below; roughly 2.9% of the tested compounds scored in any of these assays.
Jurkat tox 60K: cytotoxic compounds reducing Jurkat cell viability | inhibition, % at 4 µM | Jurkat E6.1 viability, ATP luminescence, 48 h | AID 463 | hit rate 1.2% among 56,000;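 active means inhibition above the mean inhibition of all tested compounds plus 3 SD, cut at about 28% in these data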
RORa activator: activators of human nuclear receptor RORA; CHO-K1 Gal4-RORA LBD luciferase reporter, luminescence; percent increase over mock-subtracted basal signal; hit rate 1.5% among 65,000; activation, % at 10 µM;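 active means activation above the mean of all tested compounds plus 3 SD, cut at about 49% in these data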
Target sequence (P35398 whole entry, looked up, the tested form may be a part): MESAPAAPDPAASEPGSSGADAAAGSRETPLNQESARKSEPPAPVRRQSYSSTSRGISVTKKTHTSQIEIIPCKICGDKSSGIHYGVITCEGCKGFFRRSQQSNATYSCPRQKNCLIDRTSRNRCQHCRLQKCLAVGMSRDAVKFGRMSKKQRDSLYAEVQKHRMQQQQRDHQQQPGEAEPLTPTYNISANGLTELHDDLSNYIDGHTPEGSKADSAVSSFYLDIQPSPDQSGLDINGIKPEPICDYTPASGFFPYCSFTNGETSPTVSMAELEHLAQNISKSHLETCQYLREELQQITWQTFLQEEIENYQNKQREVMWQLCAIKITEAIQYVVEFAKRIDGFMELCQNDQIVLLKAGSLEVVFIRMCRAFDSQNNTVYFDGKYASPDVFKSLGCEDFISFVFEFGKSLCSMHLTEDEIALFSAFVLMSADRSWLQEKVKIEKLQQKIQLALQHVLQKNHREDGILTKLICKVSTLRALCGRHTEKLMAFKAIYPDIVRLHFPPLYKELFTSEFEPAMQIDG
SF1 activator: activates the human nuclear receptor SF-1; Q13285; CHO-K1 Gal4-SF-1 LBD luciferase reporter; % increase over DMSO SF-1-specific signal; activation, % at 10 µM; hit rate 1.9% among 65,000; AID 522;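 active means activation above the mean activation of all tested compounds plus 3 SD, cut at about 50% in these data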
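Assay system: CHO-K1 cells co-transfected with Gal4 DBD–human SF-1 LBD, 5xGal4 luciferase reporter; doses: 10 µM only; incubation: 20 h compound exposure at 37 °C after 1 h cell settling; signal: luciferase light emission; evaluation: percent activation versus DMSO; repeats: one test per compound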
HEK293 NFkB inh: lowers PMA/ionomycin-induced NF-kB signal in HEK293 cells; hit rate 0.21% among 62,000; AID 465; inhibition, % at 3 µM; HEK-293 NF-kB luciferase reporter, luminescence;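 active means inhibition above the mean of all tested compounds plus 3 SD, cut at about 40% in these data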
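System: NF-kB luciferase reporter HEK-293 cells | Replication: Single test | Control set: DMSO vs reference inhibitor | Evaluation: % inhibition | Schedule: 1 h pretreatment, 16 h stimulation, 37 °C | Probe or stimulus: PMA with ionomycin | Compound dosing: One dose, 3 µM | Detection: Luciferase luminescence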
MT1-MMP txn act: MT1-MMP promoter transcription activation; HT1080 MT1-MMP promoter luciferase reporter, luminescence, overnight; stronger effect = higher value; activation factor at 10 µM; hit rate 0.16% among 86,000;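 active means activation factor of at least 2 for MT1-MMP transcription at 10 µM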
Large screens that a line does not name were inactive.

Cc1nc2cc(C(=O)O)ccc2s1	SF1 activator 53
COc1ccc(C(=O)c2ccc(OC)c(N)c2)cc1N	Jurkat tox 60K 62.3, RORa activator 65.9
CCCN(CCC)C(=O)CSc1nc2ccccc2c(=O)n1C1CCCC1	none
Cc1ccc(NC(=O)c2cc(N(C)C)ccc2[P+](=O)O)cc1	RORa activator 69.2 (no result: Jurkat tox 60K)
Cc1ccc(CO/N=C\Cc2snc(Sc3ncc(C(F)(F)F)cc3Cl)c2C#N)cc1	none (no result: Jurkat tox 60K, RORa activator, SF1 activator, HEK293 NFkB inh)
Cc1cc(NC(=O)CSc2nc(-c3ccco3)cc(C(F)(F)F)n2)n(-c2ccccc2)n1	Jurkat tox 60K 33
COc1cccc(CC(NC(C)=O)C(=O)NC2CCN(c3nc(C)cc(C)c3C#N)CC2)c1OC (centres undefined)	none
N#Cc1c(NC(=O)CSc2nc(N)cc(=O)[nH]2)sc2c1CCCCCC2	Jurkat tox 60K 56
CC(=O)NC1(c2ccccc2)CCN(c2nc(C)cc(C)n2)CC1	none
Cn1c(CSc2ccccc2)c(C#N)c2ccccc21	RORa activator 61
CCN(CC)c1ccc(C=Nc2ccc(C#N)cc2)c(O)c1	none
CCOC(=O)C1CCN(S(=O)(=O)c2ccc(-c3nc4ccccc4s3)s2)CC1	SF1 activator 67.9
CCN1C(c2ccc(F)cc2)=CS/C1=C(\C#N)c1nnc2n1-c1ccccc1SC2	none
Fc1cccc2sc(N3CCCCC3)nc12	SF1 activator 73
Oc1ccc(Cl)cc1CNc1ccc(Br)cn1	Jurkat tox 60K 56.4, SF1 activator 88.8
COc1cc2c(C#N)c(N3CCN(C)CC3)nc(N)c2c(N)n1	none (no result: Jurkat tox 60K, RORa activator, SF1 activator, HEK293 NFkB inh)
C=CCN(CC=C)C(=O)c1ccccc1NC(=O)c1ccccc1C	none (no result: Jurkat tox 60K, RORa activator, SF1 activator, HEK293 NFkB inh)
S=C(c1ccc(-c2ccc(Cl)c(Cl)c2)o1)N1CCOCC1	none
CCOC(=O)c1c(C)c(C(=O)Nc2ccccc2)c(C)n1CC	none
COc1ccccc1CN(Cc1nc2ccccc2c(=O)[nH]1)C(=O)Nc1cccc(C)c1	none (no result: Jurkat tox 60K, RORa activator, SF1 activator, HEK293 NFkB inh)
Cc1nn2c(-c3ccncc3)nnc2c2ccccc12	none
Cc1cc(C(=O)OCC(=O)NCc2ccco2)c(C)n1-c1ccc(F)cc1	Jurkat tox 60K 75
CC(C)CC(=O)Nc1ccc2oc(-c3ccncc3)nc2c1	SF1 activator 55
Cc1cc(C)c2ccc(N)nc2c1O	Jurkat tox 60K 44
COc1ccc(NC(=O)c2ccco2)cc1NC(=O)c1ccc(C)cc1	none (no result: MT1-MMP txn act)
COc1ccc(C2(O)CC3CCC(C2)N3c2nc(C)cc(C)c2C#N)cc1 (centres undefined)	none
CN(C)c1ccc(C2=NOC(CN3C(=O)c4ccccc4S3(=O)=O)C2)cc1 (centres undefined)	RORa activator 60.1
CCOc1ccc2nc(NC(NC(=O)CC)(C(=O)OC)C(F)(F)F)sc2c1 (centres undefined)	none (no result: Jurkat tox 60K, HEK293 NFkB inh)
CCOC(=O)N1CCN(c2c(F)cc3[nH]c(=S)[nH]c3c2Br)CC1	Jurkat tox 60K 85.4
CCOC(=O)c1c(C)[nH]c(C(=O)Nc2ccc3c(c2)OCO3)c1C	RORa activator 59, SF1 activator 132
COC(=O)CNC(=O)[C@@]1(C)C=C[C@@H](Cc2ccccc2)N1C(=O)OC	none (no result: Jurkat tox 60K, RORa activator, SF1 activator, HEK293 NFkB inh)
COc1cccc(C2CC(c3ccccc3Cl)n3ncnc3N2)c1 (centres undefined)	none
Cc1onc(-c2ccccc2Cl)c1C(=O)N1CCN=C1SCc1cccnc1	none
CC1(C)CC(=O)C(C=NCc2ccc3c(c2)OCO3)=C(O)C1	none
CCC(C)Oc1ccccc1C1CC(=O)NC2=C1C(=O)CCC2 (centres undefined)	Jurkat tox 60K 39.5
Cc1ccc(Oc2ccc(NC(=O)c3ccco3)cc2)cc1	SF1 activator 72.8
COc1cc(CC(NC(C)=O)C(=O)NC2CCN(c3nc(C)cc(C)c3C#N)CC2)cc(OC)c1 (centres undefined)	HEK293 NFkB inh 56
Cc1nc2nc(-c3cccs3)cn2nc1C	RORa activator 53
CC(C)c1ccc(NC(=O)c2ccc(Br)o2)cc1	none (no result: Jurkat tox 60K, RORa activator, SF1 activator, HEK293 NFkB inh)
O=C(Nc1ccc2c(c1)OCCO2)c1cnc2n(c1=O)CCS2	RORa activator 88, SF1 activator 91
C=CCSc1nnc2c(n1)[nH]c1c(C)cccc12	RORa activator 84.1
CCOC(=O)C1(C)NC(c2ccc(OC)cc2OC)C2C(=O)N(c3cccc(OC)c3)C(=O)C21 (centres undefined)	none
O=C(Nc1ccc(Nc2ccccc2)cc1)c1ccc(Br)o1	RORa activator 49.4
COc1ccc2c(c1)CCc1c(C(=O)N3CCCCCC3)noc1-2	SF1 activator 57
CCOc1ccc(Br)cc1C1C(C(=O)OC)=C(N)Oc2cc(N(C)C)ccc21 (centres undefined)	none (no result: Jurkat tox 60K, RORa activator, SF1 activator, HEK293 NFkB inh)
CCOC(=O)c1cnn2c(C)cc(-c3ccccc3)nc12	SF1 activator 65.1
CCCC1(C)Nc2ccccc2-c2nc3ccccc3n21 (centres undefined)	none (no result: Jurkat tox 60K, RORa activator, SF1 activator, HEK293 NFkB inh)
CCOC(=O)c1c(C)[nH]c(C(=O)OCC(=O)Nc2cc(C)ccc2OC)c1C	none
